Reference: ChEMBL document CHEMBL4382192, “Discovery of a potent dual ALK and EGFR T790M inhibitor” (Eur J Med Chem, 2017)

What was measured:
[1] = target: Glycogen synthase kinase-3 alpha (Homo sapiens) (UniProt P49840); assay: Binding affinity to wild-type human full length GSK3A (M1 to S483 residues) expressed in bacterial expression system assessed as residual binding level at 1 uM by Kinomescan method relative to control
How it was run: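 Single-point kinome-wide KINOMEscan binding panel, test compound at 1 μM, run by the provider's standard protocol.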

[2] = system: Fibroblast growth factor receptor 3 (Homo sapiens), P22607 [G697C]; assay: Binding affinity to human partial length FGFR3 G697C mutant (R442 to S771 residues) expressed in bacterial expression system assessed as residual binding level at 1 uM by Kinomescan method relative to control
How it was run: (§1)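 Kinome-wide selectivity panel run by the KINOMEscan method, with the test compound at a single concentration of 1 μM. Wild-type and mutant kinases were profiled in the same screen.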

[3] = target: MAP kinase-activated protein kinase 5 (Homo sapiens) (UniProt Q8IW41); assay: Binding affinity to wild-type human partial length MAPKAPK5 (M1 to D322 residues) expressed in mammalian expression system assessed as residual binding level at 1 uM by Kinomescan method relative to control
[4] = target: Tyrosine-protein kinase ABL1 (Homo sapiens) (UniProt P00519); assay: Binding affinity to wild-type human non-phosphorylated ABL1 (S229 to K512 residues) expressed in mammalian expression system assessed as residual binding level at 1 uM by Kinomescan method relative to control
Chain of Tyrosine-protein kinase ABL1 (Homo sapiens) (P00519 whole entry, the tested form may be a part): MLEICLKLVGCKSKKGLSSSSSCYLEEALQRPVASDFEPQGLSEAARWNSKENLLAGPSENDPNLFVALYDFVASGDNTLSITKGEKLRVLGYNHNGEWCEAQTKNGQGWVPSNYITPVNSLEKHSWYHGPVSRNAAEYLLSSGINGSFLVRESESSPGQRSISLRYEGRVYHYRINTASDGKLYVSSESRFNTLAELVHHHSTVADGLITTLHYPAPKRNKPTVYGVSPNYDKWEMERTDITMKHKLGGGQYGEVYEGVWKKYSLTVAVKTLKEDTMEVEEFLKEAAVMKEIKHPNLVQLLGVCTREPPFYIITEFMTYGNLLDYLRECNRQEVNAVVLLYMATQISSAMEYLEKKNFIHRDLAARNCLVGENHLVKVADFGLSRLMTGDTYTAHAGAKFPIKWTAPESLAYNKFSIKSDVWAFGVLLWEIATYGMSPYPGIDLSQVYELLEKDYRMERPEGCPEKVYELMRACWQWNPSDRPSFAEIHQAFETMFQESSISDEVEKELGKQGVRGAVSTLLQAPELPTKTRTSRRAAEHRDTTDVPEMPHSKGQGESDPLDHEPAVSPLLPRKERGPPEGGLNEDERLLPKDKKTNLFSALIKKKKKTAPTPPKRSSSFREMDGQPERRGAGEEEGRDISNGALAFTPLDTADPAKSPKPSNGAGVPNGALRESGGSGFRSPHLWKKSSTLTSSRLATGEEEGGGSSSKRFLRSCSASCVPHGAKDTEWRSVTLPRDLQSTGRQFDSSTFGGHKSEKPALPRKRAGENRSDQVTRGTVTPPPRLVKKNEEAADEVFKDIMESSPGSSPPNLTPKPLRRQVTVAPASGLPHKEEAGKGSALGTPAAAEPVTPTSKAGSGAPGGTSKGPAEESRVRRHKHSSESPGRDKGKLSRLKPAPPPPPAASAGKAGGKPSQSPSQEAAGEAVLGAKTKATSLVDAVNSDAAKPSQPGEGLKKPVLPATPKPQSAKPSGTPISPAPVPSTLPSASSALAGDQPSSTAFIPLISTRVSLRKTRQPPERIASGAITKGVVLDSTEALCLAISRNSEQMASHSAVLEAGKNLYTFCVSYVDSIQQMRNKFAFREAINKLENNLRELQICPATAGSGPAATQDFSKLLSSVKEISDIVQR

[5] = target: Receptor-type tyrosine-protein kinase FLT3 (Homo sapiens) (UniProt P36888); assay: Binding affinity to wild-type human partial length FLT3 (V592 to Y969 residues) expressed in bacterial expression system assessed as residual binding level at 1 uM by Kinomescan method relative to control
[6] = target: Leucine-rich repeat serine/threonine-protein kinase 2 (Homo sapiens) (UniProt Q5S007); assay: Binding affinity to wild-type human partial length LRRK2 (H970 to E2527 residues) expressed in mammalian expression system assessed as residual binding level at 1 uM by Kinomescan method relative to control
Chain of Leucine-rich repeat serine/threonine-protein kinase 2 (Homo sapiens) (Q5S007 whole entry, the tested form may be a part): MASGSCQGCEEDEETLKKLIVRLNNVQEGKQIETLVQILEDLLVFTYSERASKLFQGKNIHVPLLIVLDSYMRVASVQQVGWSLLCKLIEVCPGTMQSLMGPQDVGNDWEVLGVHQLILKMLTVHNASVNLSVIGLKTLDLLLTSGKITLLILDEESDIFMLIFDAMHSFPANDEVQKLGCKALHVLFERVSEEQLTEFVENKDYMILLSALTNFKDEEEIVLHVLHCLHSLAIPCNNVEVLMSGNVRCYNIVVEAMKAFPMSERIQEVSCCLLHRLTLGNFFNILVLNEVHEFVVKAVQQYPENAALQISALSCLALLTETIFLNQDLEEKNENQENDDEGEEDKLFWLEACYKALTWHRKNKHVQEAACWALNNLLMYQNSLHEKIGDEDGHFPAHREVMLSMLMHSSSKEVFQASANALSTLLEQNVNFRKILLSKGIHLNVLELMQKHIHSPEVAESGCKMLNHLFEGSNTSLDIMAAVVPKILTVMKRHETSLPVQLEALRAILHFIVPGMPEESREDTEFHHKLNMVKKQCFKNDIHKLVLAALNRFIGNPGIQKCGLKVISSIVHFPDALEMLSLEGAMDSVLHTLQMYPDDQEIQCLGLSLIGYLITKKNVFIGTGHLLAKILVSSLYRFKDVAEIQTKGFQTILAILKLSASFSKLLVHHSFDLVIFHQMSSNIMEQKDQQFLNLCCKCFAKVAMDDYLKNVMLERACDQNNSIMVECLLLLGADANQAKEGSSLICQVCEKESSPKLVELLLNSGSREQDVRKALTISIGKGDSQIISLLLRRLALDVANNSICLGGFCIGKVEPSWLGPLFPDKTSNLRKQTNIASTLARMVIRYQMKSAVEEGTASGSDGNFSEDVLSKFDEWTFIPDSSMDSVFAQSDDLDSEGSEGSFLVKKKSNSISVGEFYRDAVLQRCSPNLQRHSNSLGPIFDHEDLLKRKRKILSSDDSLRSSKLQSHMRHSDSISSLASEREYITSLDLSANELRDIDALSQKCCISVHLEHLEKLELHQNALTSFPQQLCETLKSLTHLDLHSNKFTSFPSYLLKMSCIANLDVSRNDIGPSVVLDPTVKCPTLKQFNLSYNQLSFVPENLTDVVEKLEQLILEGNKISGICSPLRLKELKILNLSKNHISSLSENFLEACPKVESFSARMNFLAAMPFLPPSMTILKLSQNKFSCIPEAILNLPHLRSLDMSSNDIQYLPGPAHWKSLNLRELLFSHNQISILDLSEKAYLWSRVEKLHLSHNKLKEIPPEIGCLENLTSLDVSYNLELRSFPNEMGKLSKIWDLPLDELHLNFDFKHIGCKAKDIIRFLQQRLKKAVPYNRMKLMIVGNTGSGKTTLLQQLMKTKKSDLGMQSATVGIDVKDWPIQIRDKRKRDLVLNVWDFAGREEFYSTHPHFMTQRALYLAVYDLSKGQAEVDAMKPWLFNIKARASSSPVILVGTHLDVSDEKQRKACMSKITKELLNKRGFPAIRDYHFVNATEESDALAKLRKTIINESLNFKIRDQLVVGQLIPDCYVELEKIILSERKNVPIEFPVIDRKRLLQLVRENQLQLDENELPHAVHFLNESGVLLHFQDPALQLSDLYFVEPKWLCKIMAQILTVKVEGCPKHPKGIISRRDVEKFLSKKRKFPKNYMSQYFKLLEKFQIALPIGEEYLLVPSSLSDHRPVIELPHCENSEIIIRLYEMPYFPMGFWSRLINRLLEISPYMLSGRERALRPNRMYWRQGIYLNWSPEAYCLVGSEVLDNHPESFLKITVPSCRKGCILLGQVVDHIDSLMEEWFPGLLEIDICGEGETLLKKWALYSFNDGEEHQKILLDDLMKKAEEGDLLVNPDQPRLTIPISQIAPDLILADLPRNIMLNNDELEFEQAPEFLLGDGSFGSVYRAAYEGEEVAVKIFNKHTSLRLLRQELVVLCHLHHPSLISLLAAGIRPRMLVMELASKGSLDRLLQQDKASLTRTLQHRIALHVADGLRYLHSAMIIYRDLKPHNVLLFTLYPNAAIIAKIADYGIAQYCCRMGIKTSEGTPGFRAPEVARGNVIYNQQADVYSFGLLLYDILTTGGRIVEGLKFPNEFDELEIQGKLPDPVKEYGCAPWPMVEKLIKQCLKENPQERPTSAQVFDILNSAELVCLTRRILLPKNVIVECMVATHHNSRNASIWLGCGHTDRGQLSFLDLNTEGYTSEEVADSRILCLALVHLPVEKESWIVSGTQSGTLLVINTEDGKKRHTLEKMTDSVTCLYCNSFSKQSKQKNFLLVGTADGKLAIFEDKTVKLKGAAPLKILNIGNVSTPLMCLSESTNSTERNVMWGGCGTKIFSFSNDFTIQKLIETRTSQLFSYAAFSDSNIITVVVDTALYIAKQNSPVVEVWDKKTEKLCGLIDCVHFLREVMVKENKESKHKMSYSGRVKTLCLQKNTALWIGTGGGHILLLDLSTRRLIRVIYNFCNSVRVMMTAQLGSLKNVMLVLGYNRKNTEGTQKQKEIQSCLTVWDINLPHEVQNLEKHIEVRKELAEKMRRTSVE

[7] = target: Mitogen-activated protein kinase 7 (Homo sapiens) (UniProt Q13164); assay: Binding affinity to wild-type human partial length ERK5 (M1 to A409 residues) expressed in bacterial expression system assessed as residual binding level at 1 uM by Kinomescan method relative to control
[8] = target: Calcium-dependent protein kinase 1 (Plasmodium falciparum) (UniProt P62344); assay: Binding affinity to wild-type Plasmodium falciparum full length CDPK1 (M1 to S524 residues) expressed in mammalian expression system assessed as residual binding level at 1 uM by Kinomescan method relative to control
[9] = target: Serine/threonine-protein kinase PAK 1 (Homo sapiens) (UniProt Q13153); assay: Binding affinity to wild-type human partial length PAK1 (S149 to H545 residues) expressed in bacterial expression system assessed as residual binding level at 1 uM by Kinomescan method relative to control
Chain of Serine/threonine-protein kinase PAK 1 (Homo sapiens) (Q13153 whole entry, the tested form may be a part): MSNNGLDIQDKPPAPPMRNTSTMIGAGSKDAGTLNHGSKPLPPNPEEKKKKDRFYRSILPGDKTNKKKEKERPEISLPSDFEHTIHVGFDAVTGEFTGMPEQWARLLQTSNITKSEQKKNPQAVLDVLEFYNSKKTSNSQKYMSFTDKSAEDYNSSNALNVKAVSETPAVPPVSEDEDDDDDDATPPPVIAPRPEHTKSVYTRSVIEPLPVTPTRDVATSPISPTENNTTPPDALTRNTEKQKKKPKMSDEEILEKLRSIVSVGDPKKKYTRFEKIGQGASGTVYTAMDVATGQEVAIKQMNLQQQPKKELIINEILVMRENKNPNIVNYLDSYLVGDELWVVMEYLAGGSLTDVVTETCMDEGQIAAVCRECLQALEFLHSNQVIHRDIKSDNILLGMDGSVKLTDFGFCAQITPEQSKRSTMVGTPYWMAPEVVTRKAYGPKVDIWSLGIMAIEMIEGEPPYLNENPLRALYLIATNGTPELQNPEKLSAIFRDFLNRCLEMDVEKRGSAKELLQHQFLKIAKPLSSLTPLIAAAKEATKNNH

[10] = target: Mitogen-activated protein kinase 6 (Homo sapiens) (UniProt Q16659); assay: Binding affinity to wild-type human partial length ERK3 (M1 to P413 residues) expressed in bacterial expression system assessed as residual binding level at 1 uM by Kinomescan method relative to control
[11] = target: Protein kinase C eta type (Homo sapiens) (UniProt P24723); assay: Binding affinity to wild-type human partial length PRKCH (S324 to P683 residues) expressed in bacterial expression system assessed as residual binding level at 1 uM by Kinomescan method relative to control
[12] = Drug uptake in mouse lung at 2 mg/kg, iv after 2 hrs; assay type: ADME, organism-based; conditions: read-out: Drug uptake
[13] = target: Serine/threonine-protein kinase 3 (Homo sapiens) (UniProt Q13188); assay: Binding affinity to wild-type human partial length MST2 (D17 to E318 residues) expressed in bacterial expression system assessed as residual binding level at 1 uM by Kinomescan method relative to control
[14] = target: Mitogen-activated protein kinase kinase kinase kinase 5 (Homo sapiens) (UniProt Q9Y4K4); assay: Binding affinity to wild-type human partial length MAP4K5 (M1 to P297 residues) expressed in bacterial expression system assessed as residual binding level at 1 uM by Kinomescan method relative to control
Chain of Mitogen-activated protein kinase kinase kinase kinase 5 (Homo sapiens) (Q9Y4K4 whole entry, looked up, the tested form may be a part): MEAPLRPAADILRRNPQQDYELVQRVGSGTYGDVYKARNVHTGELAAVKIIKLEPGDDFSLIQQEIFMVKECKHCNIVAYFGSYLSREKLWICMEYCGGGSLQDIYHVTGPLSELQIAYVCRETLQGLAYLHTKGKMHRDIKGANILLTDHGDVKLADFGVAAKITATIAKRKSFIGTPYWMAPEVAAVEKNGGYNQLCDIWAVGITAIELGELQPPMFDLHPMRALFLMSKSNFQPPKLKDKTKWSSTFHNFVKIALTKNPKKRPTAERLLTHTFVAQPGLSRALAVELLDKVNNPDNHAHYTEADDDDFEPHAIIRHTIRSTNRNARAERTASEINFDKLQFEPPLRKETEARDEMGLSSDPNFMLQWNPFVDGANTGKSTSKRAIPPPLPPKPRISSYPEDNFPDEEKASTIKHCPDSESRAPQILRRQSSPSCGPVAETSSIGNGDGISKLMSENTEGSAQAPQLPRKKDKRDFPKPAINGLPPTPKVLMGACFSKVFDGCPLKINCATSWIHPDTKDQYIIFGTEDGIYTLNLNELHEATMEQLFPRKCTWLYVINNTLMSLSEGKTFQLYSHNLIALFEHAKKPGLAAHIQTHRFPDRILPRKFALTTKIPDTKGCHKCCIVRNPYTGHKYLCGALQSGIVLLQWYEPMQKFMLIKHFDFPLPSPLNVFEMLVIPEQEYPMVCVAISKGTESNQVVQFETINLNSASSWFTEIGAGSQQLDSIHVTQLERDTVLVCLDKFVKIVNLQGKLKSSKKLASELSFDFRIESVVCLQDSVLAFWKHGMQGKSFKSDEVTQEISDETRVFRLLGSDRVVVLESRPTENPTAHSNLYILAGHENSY

[15] = target: Membrane-associated tyrosine- and threonine-specific cdc2-inhibitory kinase (Homo sapiens) (UniProt Q99640); assay: Binding affinity to wild-type human partial length PKMYT1 (A88 to G366 residues) expressed in bacterial expression system assessed as residual binding level at 1 uM by Kinomescan method relative to control
[16] = target: Tyrosine-protein kinase Lyn (Homo sapiens) (UniProt P07948); assay: Binding affinity to wild-type human partial length LYN (C219 to Q511 residues) expressed in bacterial expression system assessed as residual binding level at 1 uM by Kinomescan method relative to control
[17] = target: Tyrosine-protein kinase JAK2 (Homo sapiens) (UniProt O60674); assay: Binding affinity to wild-type human partial length JAK2 JH1 catalytic domain (A829 to G1132 residues) expressed in mammalian expression system assessed as residual binding level at 1 uM by Kinomescan method relative to control
[18] = target: Insulin receptor (Homo sapiens, UniProt P06213); assay: Binding affinity to wild-type human partial length INSR (P997 to E1318 residues) expressed in mammalian expression system assessed as residual binding level at 1 uM by Kinomescan method relative to control
[19] = target: RAC-alpha serine/threonine-protein kinase (Homo sapiens) (UniProt P31749); assay: Binding affinity to wild-type human partial length AKT1 expressed in bacterial expression system assessed as residual binding level at 1 uM by Kinomescan method relative to control
[20] = target: Dual specificity tyrosine-phosphorylation-regulated kinase 1B (Homo sapiens) (UniProt Q9Y463); assay: Binding affinity to wild-type human full length DYRK1B (M1 to S629 residues) expressed in bacterial expression system assessed as residual binding level at 1 uM by Kinomescan method relative to control
[21] = target: Proto-oncogene tyrosine-protein kinase ROS (Homo sapiens) (UniProt P08922); assay: Binding affinity to wild-type human partial length ROS1 (A1921 to N2240 residues) expressed in bacterial expression system assessed as residual binding level at 1 uM by Kinomescan method relative to control
[22] = system: Mast/stem cell growth factor receptor Kit (Homo sapiens), P10721 [D816V]; assay: Binding affinity to human partial length KIT D816V mutant (I571 to D952 residues) expressed in bacterial expression system assessed as residual binding level at 1 uM by Kinomescan method relative to control; how it was run: as §1
[23] = target: STE20-like serine/threonine-protein kinase (Homo sapiens, UniProt Q9H2G2); assay: Binding affinity to wild-type human partial length SLK (S14 to A307 residues) expressed in bacterial expression system assessed as residual binding level at 1 uM by Kinomescan method relative to control
[24] = target: Ribosomal protein S6 kinase beta-1 (Homo sapiens) (UniProt P23443); assay: Binding affinity to wild-type human partial length S6K1 (M1 to S421 residues) expressed in mammalian expression system assessed as residual binding level at 1 uM by Kinomescan method relative to control

C=CC(=O)Nc1cc(Nc2ncc(Cl)c(Nc3ccccc3S(=O)(=O)C(C)C)n2)c(OC)cc1N(C)CCN(C)C
Activity [1]: 99%
Activity [2]: 15%
Activity [3]: 100%
Activity [4]: 8.4%
Activity [5]: 3.1%
Activity [6]: 1.7%
Activity [7]: 37%
Activity [8]: 93%
Activity [9]: 65%
Activity [10]: 94%
Activity [11]: 100%
concentration at 2 h [12]: 2.36 µM
Activity [13]: 56%
Activity [14]: 66%
Activity [15]: 80%
Activity [16]: 57%
Activity [17]: 5.7%
Activity [18]: 0%
Activity [19]: 98%
Activity [20]: 48%
Activity [21]: 0%
Activity [22]: 26%
Activity [23]: 0%
Activity [24]: 94%
